Source: PMC11661184 (bioRxiv, 2024)
No end group written: not given here.

Test system: CaM (Calmodulin-agarose)
Assay: CaM-agarose pulldown of TRPA1 constructs
Assay type: binding
Settings: for CaM binding of MBP-tagged C-terminal peptides: expressed in HEK293T; for CaM binding of truncated hTRPA1 constructs: CaM-agarose pulldown, HEK293T lysate, immunoblot
In short: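 HEK293T cells were transfected with tagged TRPA1 constructs and lysed after 16-24 h in Tris pH 8.0 buffer containing 5 mM DDM and 500 µM EGTA. Free Ca²⁺ was set with CaCl₂, calculated from EGTA constants. 100 µg lysate was incubated with CaM-agarose for 1 h at 4 °C, washed, then eluted with 5 mM EGTA. Detection was by anti-FLAG or anti-MBP immunoblot, with tubulin input control. Enrichment is relative to the maximum within each replicate.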

Molecule | CaM binding of truncated hTRPA1 constructs | other results
WT mouse: WT mouse TRPA1, MBP-tagged |  | CaM binding of TRPA1 species orthologues (MBP-tagged constructs, absence or presence of Ca2+, four independent experiments): bound CaM in a Ca^2+-dependent manner
hTRPA1^1099–1119: MBP-tagged smaller fragment of hTRPA1 C-terminus (RNSRWNTVLRAVKAKTHHLEP; also: MBP-tagged) |  | CaM binding of MBP-tagged C-terminal peptides (absence or presence of Ca2+): bound CaM in a Ca^2+-dependent manner
hTRPA1^1079–1119: MBP-tagged full hTRPA1 unresolved C-terminus (EDDDSHCSFQDRFKKEQMEQRNSRWNTVLRAVKAKTHHLEP; also: MBP-tagged) |  | CaM binding of MBP-tagged C-terminal peptides (absence or presence of Ca2+): bound CaM in a Ca^2+-dependent manner
L1107A (protein, UniProt O75762 1-1119, looked up, variant L1107A) Transient receptor potential …: MKRSLRKMWRPGEKKEPQGVVYEDVPDDTEDFKESLKVVFEGSAYGLQNFNKQKKLKRCDDMDTFFLHYAAAEGQIELMEKITRDSSLEVLHEMDDYGNTPLHCAVEKNQIESVKFLLSRGANPNLRNFNMMAPLHIAVQGMNNEVMKVLLEHRTIDVNLEGENGNTAVIIACTTNNSEALQILLKKGAKPCKSNKWGCFPIHQAAFSGSKECMEIILRFGEEHGYSRQLHINFMNNGKATPLHLAVQNGDLEMIKMCLDNGAQIDPVEKGRCTAIHFAATQGATEIVKLMISSYSGSVDIVNTTDGCHETMLHRASLFDHHELADYLISVGADINKIDSEGRSPLILATASASWNIVNLLLSKGAQVDIKDNFGRNFLHLTVQQPYGLKNLRPEFMQMQQIKELVMDEDNDGCTPLHYACRQGGPGSVNNLLGFNVSIHSKSKDKKSPLHFAASYGRINTCQRLLQDISDTRLLNEGDLHGMTPLHLAAKNGHDKVVQLLLKKGALFLSDHNGWTALHHASMGGYTQTMKVILDTNLKCTDRLDEDGNTALHFAAREGHAKAVALLLSHNADIVLNKQQASFLHLALHNKRKEVVLTIIRSKRWDECLKIFSHNSPGNKCPITEMIEYLPECMKVLLDFCMLHSTEDKSCRDYYIEYNFKYLQCPLEFTKKTPTQDVIYEPLTALNAMVQNNRIELLNHPVCKEYLLMKWLAYGFRAHMMNLGSYCLGLIPMTILVVNIKPGMAFNSTGIINETSDHSEILDTTNSYLIKTCMILVFLSSIFGYCKEAGQIFQQKRNYFMDISNVLEWIIYTTGIIFVLPLFVEIPAHLQWQCGAIAVYFYWMNFLLYLQRFENCGIFIVMLEVILKTLLRSTVVFIFLLLAFGLSFYILLNLQDPFSSPLLSIIQTFSMMLGDINYRESFLEPYLRNELAHPVLSFAQLVSFTIFVPIVLMNLLIGLAVGDIAEVQKHASLKRIAMQVELHTSLEKKLPLWFLRKVDQKSTIVYPNKPRSGGMLFHIFCFLFCTGEIRQEIPNADKSLEMEILKQKYRLKDLTFLLEKQHELIKLIIQKMEIISETEDDDSHCSFQDRFKKEQMEQRNSRWNTVARAVKAKTHHLEP |  | CaM binding at basal Ca2+ concentration (basal Ca2+, n=3 independent experiments): partial reduction in binding

The next lines start with results.

CaM binding of truncated hTRPA1 constructs | Molecule | other results
failed to bind CaM in vitro | hTRPA1^S488-T1078: minimal hTRPA1 construct previously used for structural determination, retains the CaMBD (protein) SPLHFAASYGRINTCQRLLQDISDTRLLNEGDLHGMTPLHLAAKNGHDKVVQLLLKKGALFLSDHNGWTALHHASMGGYTQTMKVILDTNLKCTDRLDEDGNTALHFAAREGHAKAVALLLSHNADIVLNKQQASFLHLALHNKRKEVVLTIIRSKRWDECLKIFSHNSPGNKCPITEMIEYLPECMKVLLDFCMLHSTEDKSCRDYYIEYNFKYLQCPLEFTKKTPTQDVIYEPLTALNAMVQNNRIELLNHPVCKEYLLMKWLAYGFRAHMMNLGSYCLGLIPMTILVVNIKPGMAFNSTGIINETSDHSEILDTTNSYLIKTCMILVFLSSIFGYCKEAGQIFQQKRNYFMDISNVLEWIIYTTGIIFVLPLFVEIPAHLQWQCGAIAVYFYWMNFLLYLQRFENCGIFIVMLEVILKTLLRSTVVFIFLLLAFGLSFYILLNLQDPFSSPLLSIIQTFSMMLGDINYRESFLEPYLRNELAHPVLSFAQLVSFTIFVPIVLMNLLIGLAVGDIAEVQKHASLKRIAMQVELHTSLEKKLPLWFLRKVDQKSTIVYPNKPRSGGMLFHIFCFLFCTGEIRQEIPNADKSLEMEILKQKYRLKDLTFLLEKQHELIKLIIQKMEIISET | 
failed to bind CaM | hTRPA1^M62-T1078: hTRPA1 construct containing full ARD but lacking the structurally unresolved N- and C-termini (protein) MDTFFLHYAAAEGQIELMEKITRDSSLEVLHEMDDYGNTPLHCAVEKNQIESVKFLLSRGANPNLRNFNMMAPLHIAVQGMNNEVMKVLLEHRTIDVNLEGENGNTAVIIACTTNNSEALQILLKKGAKPCKSNKWGCFPIHQAAFSGSKECMEIILRFGEEHGYSRQLHINFMNNGKATPLHLAVQNGDLEMIKMCLDNGAQIDPVEKGRCTAIHFAATQGATEIVKLMISSYSGSVDIVNTTDGCHETMLHRASLFDHHELADYLISVGADINKIDSEGRSPLILATASASWNIVNLLLSKGAQVDIKDNFGRNFLHLTVQQPYGLKNLRPEFMQMQQIKELVMDEDNDGCTPLHYACRQGGPGSVNNLLGFNVSIHSKSKDKKSPLHFAASYGRINTCQRLLQDISDTRLLNEGDLHGMTPLHLAAKNGHDKVVQLLLKKGALFLSDHNGWTALHHASMGGYTQTMKVILDTNLKCTDRLDEDGNTALHFAAREGHAKAVALLLSHNADIVLNKQQASFLHLALHNKRKEVVLTIIRSKRWDECLKIFSHNSPGNKCPITEMIEYLPECMKVLLDFCMLHSTEDKSCRDYYIEYNFKYLQCPLEFTKKTPTQDVIYEPLTALNAMVQNNRIELLNHPVCKEYLLMKWLAYGFRAHMMNLGSYCLGLIPMTILVVNIKPGMAFNSTGIINETSDHSEILDTTNSYLIKTCMILVFLSSIFGYCKEAGQIFQQKRNYFMDISNVLEWIIYTTGIIFVLPLFVEIPAHLQWQCGAIAVYFYWMNFLLYLQRFENCGIFIVMLEVILKTLLRSTVVFIFLLLAFGLSFYILLNLQDPFSSPLLSIIQTFSMMLGDINYRESFLEPYLRNELAHPVLSFAQLVSFTIFVPIVLMNLLIGLAVGDIAEVQKHASLKRIAMQVELHTSLEKKLPLWFLRKVDQKSTIVYPNKPRSGGMLFHIFCFLFCTGEIRQEIPNADKSLEMEILKQKYRLKDLTFLLEKQHELIKLIIQKMEIISET | 
did not affect Ca^2+/CaM binding | hTRPA1^Δ1–61 (protein) MDTFFLHYAAAEGQIELMEKITRDSSLEVLHEMDDYGNTPLHCAVEKNQIESVKFLLSRGANPNLRNFNMMAPLHIAVQGMNNEVMKVLLEHRTIDVNLEGENGNTAVIIACTTNNSEALQILLKKGAKPCKSNKWGCFPIHQAAFSGSKECMEIILRFGEEHGYSRQLHINFMNNGKATPLHLAVQNGDLEMIKMCLDNGAQIDPVEKGRCTAIHFAATQGATEIVKLMISSYSGSVDIVNTTDGCHETMLHRASLFDHHELADYLISVGADINKIDSEGRSPLILATASASWNIVNLLLSKGAQVDIKDNFGRNFLHLTVQQPYGLKNLRPEFMQMQQIKELVMDEDNDGCTPLHYACRQGGPGSVNNLLGFNVSIHSKSKDKKSPLHFAASYGRINTCQRLLQDISDTRLLNEGDLHGMTPLHLAAKNGHDKVVQLLLKKGALFLSDHNGWTALHHASMGGYTQTMKVILDTNLKCTDRLDEDGNTALHFAAREGHAKAVALLLSHNADIVLNKQQASFLHLALHNKRKEVVLTIIRSKRWDECLKIFSHNSPGNKCPITEMIEYLPECMKVLLDFCMLHSTEDKSCRDYYIEYNFKYLQCPLEFTKKTPTQDVIYEPLTALNAMVQNNRIELLNHPVCKEYLLMKWLAYGFRAHMMNLGSYCLGLIPMTILVVNIKPGMAFNSTGIINETSDHSEILDTTNSYLIKTCMILVFLSSIFGYCKEAGQIFQQKRNYFMDISNVLEWIIYTTGIIFVLPLFVEIPAHLQWQCGAIAVYFYWMNFLLYLQRFENCGIFIVMLEVILKTLLRSTVVFIFLLLAFGLSFYILLNLQDPFSSPLLSIIQTFSMMLGDINYRESFLEPYLRNELAHPVLSFAQLVSFTIFVPIVLMNLLIGLAVGDIAEVQKHASLKRIAMQVELHTSLEKKLPLWFLRKVDQKSTIVYPNKPRSGGMLFHIFCFLFCTGEIRQEIPNADKSLEMEILKQKYRLKDLTFLLEKQHELIKLIIQKMEIISETEDDDSHCSFQDRFKKEQMEQRNSRWNTVLRAVKAKTHHLEP | 
ablated Ca^2+/CaM binding | hTRPA1^Δ1079–1119 (protein) MKRSLRKMWRPGEKKEPQGVVYEDVPDDTEDFKESLKVVFEGSAYGLQNFNKQKKLKRCDDMDTFFLHYAAAEGQIELMEKITRDSSLEVLHEMDDYGNTPLHCAVEKNQIESVKFLLSRGANPNLRNFNMMAPLHIAVQGMNNEVMKVLLEHRTIDVNLEGENGNTAVIIACTTNNSEALQILLKKGAKPCKSNKWGCFPIHQAAFSGSKECMEIILRFGEEHGYSRQLHINFMNNGKATPLHLAVQNGDLEMIKMCLDNGAQIDPVEKGRCTAIHFAATQGATEIVKLMISSYSGSVDIVNTTDGCHETMLHRASLFDHHELADYLISVGADINKIDSEGRSPLILATASASWNIVNLLLSKGAQVDIKDNFGRNFLHLTVQQPYGLKNLRPEFMQMQQIKELVMDEDNDGCTPLHYACRQGGPGSVNNLLGFNVSIHSKSKDKKSPLHFAASYGRINTCQRLLQDISDTRLLNEGDLHGMTPLHLAAKNGHDKVVQLLLKKGALFLSDHNGWTALHHASMGGYTQTMKVILDTNLKCTDRLDEDGNTALHFAAREGHAKAVALLLSHNADIVLNKQQASFLHLALHNKRKEVVLTIIRSKRWDECLKIFSHNSPGNKCPITEMIEYLPECMKVLLDFCMLHSTEDKSCRDYYIEYNFKYLQCPLEFTKKTPTQDVIYEPLTALNAMVQNNRIELLNHPVCKEYLLMKWLAYGFRAHMMNLGSYCLGLIPMTILVVNIKPGMAFNSTGIINETSDHSEILDTTNSYLIKTCMILVFLSSIFGYCKEAGQIFQQKRNYFMDISNVLEWIIYTTGIIFVLPLFVEIPAHLQWQCGAIAVYFYWMNFLLYLQRFENCGIFIVMLEVILKTLLRSTVVFIFLLLAFGLSFYILLNLQDPFSSPLLSIIQTFSMMLGDINYRESFLEPYLRNELAHPVLSFAQLVSFTIFVPIVLMNLLIGLAVGDIAEVQKHASLKRIAMQVELHTSLEKKLPLWFLRKVDQKSTIVYPNKPRSGGMLFHIFCFLFCTGEIRQEIPNADKSLEMEILKQKYRLKDLTFLLEKQHELIKLIIQKMEIISET | 
